# XBP1 UPR activ: activators of adaptive XBP1 UPR arm, primary screen, cell-based, CHO-XBP1 luciferase reporter, luminescence, uHTS. IRE1-XBP1 UPR activation; percent of tunicamycin response, DMSO as zero. activation, % at 20 µM. hit rate 0.33% among 330,000;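 active = versus positive control, 20 µM dose yields 30% or more activation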;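 note: 100% = tunicamycin at 10 µg/mL and 0% = DMSO only wells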
#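 Signal: luciferase luminescence; Assay system: CHO-XBP1 luciferase reporter cells; Amount: one thousand reporter cells per well; Dosing: 20 µM single concentration, DMSO 1%; Benchmarks: high control tunicamycin 10 µg/mL final, low control DMSO vehicle only; Schedule: 6 h compound exposure at 37 °C, 5% CO2; Evaluation: percent activation relative to tunicamycin reference.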
# MDM2 E3 inh: MDM2-luciferase reporter signal enhancers, primary screen, MDM2 E3 ligase inhibitor project, cell-based, luminescence, 1536-well | E3 ubiquitin-protein ligase Mdm2 (Homo sapiens), Q00987 | cell-based MDM2 ubiquitination luciferase reporter, 2 h; 0 = plate control, 100 = twice control, blank-subtracted | signal enhancement, % at 5 µM | hit rate 0.11% among 210,000;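 active = signal enhancement of 30% or more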;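 note: luminescence tracks abundance of the self-degrading MDM2-luciferase fusion protein; higher signal means inhibition of MDM2 E3 ligase activity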
# Target sequence (Q00987 whole entry, looked up, the tested form may be a part): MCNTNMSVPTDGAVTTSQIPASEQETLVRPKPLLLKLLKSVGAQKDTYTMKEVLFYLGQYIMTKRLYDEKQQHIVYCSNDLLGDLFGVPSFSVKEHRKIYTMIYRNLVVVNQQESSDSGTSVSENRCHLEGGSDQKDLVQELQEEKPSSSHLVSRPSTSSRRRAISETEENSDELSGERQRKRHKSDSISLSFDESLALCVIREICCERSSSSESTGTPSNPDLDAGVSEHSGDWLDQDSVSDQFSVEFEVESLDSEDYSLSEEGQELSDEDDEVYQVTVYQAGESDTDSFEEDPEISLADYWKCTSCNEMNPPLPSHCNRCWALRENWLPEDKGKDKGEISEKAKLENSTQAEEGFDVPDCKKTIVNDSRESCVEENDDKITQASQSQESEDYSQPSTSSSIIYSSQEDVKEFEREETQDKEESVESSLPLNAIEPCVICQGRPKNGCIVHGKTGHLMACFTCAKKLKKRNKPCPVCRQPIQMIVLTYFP
#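 Assay system: stable mammalian line carrying autodegrading MDM2–luciferase fusion reporter; Input: 2000 cells in each well; Compound dosing: single-point 5 µM; Schedule: 2 h compound exposure at 37 °C; Signal: SteadyLite luciferase luminescence after 15 min room-temperature reagent incubation; Evaluation: % luminescence enhancement versus blank-corrected plate control mean; Benchmarks: plate controls and plate blanks.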
# UPR CHOP act: activators of apoptotic CHOP UPR arm, primary screen, cell-based, CHO-CHOP luciferase reporter, luminescence, uHTS; UPR activation; percent of tunicamycin response over DMSO baseline; activation, % at 10 µM; hit rate 0.34% among 330,000; AID 449763, 2010;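 active = at 10 µM dose, activation of 40% or more, normalized to positive control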;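 note: 100% = tunicamycin at 10 µg/mL and 0% = DMSO alone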
#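 measured by = luciferase luminescence | assay system = CHO-CHOP cells, stable luciferase reporter of PERK-eIF2a-CHOP signalling | amount = 500 reporter cells seeded per well | timing = 6 h compound exposure at 37 °C after overnight seeding | controls = positive tunicamycin 10 µg/mL, negative DMSO alone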
# Mdm2 MdmX PPI: inhibitors of human Mdm2-MdmX association, primary screen, cell-based, luminescence, split luciferase, SaOS-2, uHTS. Protein Mdm4 (Homo sapiens) + E3 ubiquitin-protein ligase Mdm2 (Homo sapiens), …. SaOS-2 split-luciferase Mdm2/MdmX complementation. inhibition, % at 8 µM. hit rate 3% among 330,000;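 active = inhibition of at least 50% at 8 µM in the primary screen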
# Dynein cargo inh: inhibitors of GR-EGFP nuclear translocation, primary screen, dynein cargo transport inhibitor project, imaging, high-content, 3617.4 mouse cells; test concentration mostly 20 µM; stimulated with dexamethasone, 1 µM; hits give low values; z-score, hits read low; hit rate 0.47% among 220,000;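 active = plate z-score of nuclear minus cytoplasmic receptor signal below a set negative limit, without overly bright fluorescence or cell loss, cut at about -3.5 in these data, passing the limit was not always enough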;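 note: z-score of nuclear minus cytoplasmic ring GR-EGFP intensity difference per well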
#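 Buffer or medium: tet-free medium with charcoal-stripped serum / Also added: dexamethasone agonist, 1.0 µM final, for 30 min / Timing: induction 48 h, compound 1 h, agonist 30 min / Measured by: high-content fluorescence imaging after fixation / Read-out: nuclear-to-cytoplasmic GR-EGFP distribution per well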
# B2AR ag: beta2AR agonists driving receptor internalization, primary screen, cell-based, FAP fluorogen, flow cytometry; Am2.2-beta2AR cells; response, % (no concentration beside the values); hit rate 0.43% among 340,000; AID 504454, 2011;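 active = response above a set limit, near 3 SD of response in nonfluorescent compounds, cut at about 42% in these data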
# Mdm2-MdmX conf: Mdm2-MdmX complex disruptors, retested hits, confirmation, luminescence, single concentration; shares compounds with Mdm2 MdmX PPI; Mdm2-MdmX binding, luminescent assay; inhibition, % at 8 µM; hit rate 55% among 10,000; AID 489028, 2010; in the data active = inhibition above about 40%
# FLuc counter: full-length luciferase signal inhibition, confirmation, counter-screen for Mdm2/MdmX interaction inhibitor project, cell-based, single concentration, SaOS-2. shares compounds with Mdm2 MdmX PPI. SaOS-2 full-length luciferase counterscreen, luminescence. inhibition, % at 8 µM. hit rate 77% among 6,200;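 active = mean inhibition at 8 µM reaching about 37%, which flags the compound as non-specific, limit read from the data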;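 note: p53-null SaOS-2 cells with luciferase driven by a doxycycline-inducible promoter; compound on cells about two nights before reading with doxycycline added after day one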
# Active calls of the source: *; x = not tested or not shown. The list is not random: actives were taken first. Their share in the collection is about 3.7%.
SMILES,XBP1 UPR activ,MDM2 E3 inh,UPR CHOP act,Mdm2 MdmX PPI,Dynein cargo inh,B2AR ag,Mdm2-MdmX conf,FLuc counter
C=CCN(CC=C)S(=O)(=O)c1ccc2nc(NC(=O)C(C)C)sc2c1,5,-1,2,59*,-0.86,15,60*,52*
COc1cc(OC)cc(-c2nnc(NC(=O)c3ccc4c(c3)OCCO4)o2)c1,-2,x,0,53*,x,1,25,x
Cc1ccc(C(=O)Nc2ncc([N+](=O)[O-])s2)cc1,x,x,x,x,x,10,x,x
Cc1c(C(=O)N2CCN(Cc3ccc4c(c3)OCO4)CC2)sc2ncnc(N3CCN(c4ccccc4)CC3)c12,10,x,4,73*,x,21,34,x
COCCn1c(SCC(=O)Nc2ccc(F)cc2F)nc2c([nH]c3ccccc32)c1=O,-2,x,1,55*,x,-6,53*,14
Cc1ccc(C(=O)N/C(=C\c2ccc(-c3ccc(Br)cc3)o2)C(=O)NCCCN(C)C)cc1,29,-17,8,100*,-5.7,41,99*,55*
CNc1cc(C)nc(-n2nc(C)cc2C)n1,1,-12,2,18,-0.63,-8,x,x
C=CCOC(=O)c1[nH]c2c(c1C)C(=O)CC(c1ccco1)C2 (centres undefined),12,1,-2,63*,0.41,x,55*,86*
COc1ccc(Cl)cc1NC(=O)CSc1nc2ccsc2c(=O)n1CC1CCC(C(=O)O)CC1 (centres undefined),-1,x,2,28,x,2,x,x
CC1CCN(CCNC(=O)c2ccc3c(=O)n(Cc4ccc(Cl)cc4)c(=S)[nH]c3c2)CC1,7,x,3,97*,x,12,31,x
C(=C\c1ccccn1)/c1cccnc1,-2,x,5,-6,-0.32,-5,x,x
CN(C)S(=O)(=O)c1ccc(Cl)c(NC(=O)CSc2nc3c(cc2C#N)C(=O)CC(C)(C)C3)c1,2,-4,5,13,-0.58,-8,x,x
Cc1cc(-n2c(C)cc(C(=O)COc3ccc(Cl)cc3C(N)=O)c2C)no1,-1,x,-1,6,x,11,x,x
Nc1cc(C(=O)OCC(=O)NCCNC(=O)COC(=O)c2ccc(Cl)c(N)c2)ccc1Cl,1,x,2,-23,x,1,x,x
COc1ccc(-c2cn[nH]c2-c2ccc(OCc3ccccc3)cc2O)cc1OC,-1,-2,-1,53*,-0.76,22,55*,43*
Cc1cc(N2CCOCC2)nc2ccc(NC(=O)CCC(=O)N3CCN(c4cccc(C(F)(F)F)c4)CC3)cc12,9,x,4,18,x,2,x,x
COc1cc(/C=N/n2cnnc2)ccc1OCCOc1ccccc1,-4,-11,1,-14,-0.6,-3,x,x
O=C(c1ccco1)N1CCN(C(c2coc3ccc(Cl)cc3c2=O)c2nnnn2C2CCCC2)CC1 (centres undefined),-5,x,2,50*,-2.2,-18,3,x
